Assay results reported in paper PMC5976445 (Journal of inorganic biochemistry, 2018).
Where two headings read alike, the source gives them in different places.

What was measured:
[1] = molecular target: T1, CYP101D1 (Novosphingobium aromaticivorans, UniProt Q2GB12); assay: isothermal titration calorimetry; type: binding
T1 sequence (Q2GB12 1-421): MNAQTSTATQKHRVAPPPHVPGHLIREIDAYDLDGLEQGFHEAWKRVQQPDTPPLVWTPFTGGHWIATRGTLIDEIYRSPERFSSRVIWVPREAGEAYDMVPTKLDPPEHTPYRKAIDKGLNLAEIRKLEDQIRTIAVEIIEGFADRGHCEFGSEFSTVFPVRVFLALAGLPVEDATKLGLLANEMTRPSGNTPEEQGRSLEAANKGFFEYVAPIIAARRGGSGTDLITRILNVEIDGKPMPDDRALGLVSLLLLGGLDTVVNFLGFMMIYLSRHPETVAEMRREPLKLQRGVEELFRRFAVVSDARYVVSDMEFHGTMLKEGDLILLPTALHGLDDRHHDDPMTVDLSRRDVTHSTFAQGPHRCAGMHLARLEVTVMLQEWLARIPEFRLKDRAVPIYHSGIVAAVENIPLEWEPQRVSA
How it was run: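 CYP101D1, expressed His-tagged in E. coli BL21(DE3), Ni-IMAC purified, thrombin-cleaved and gel-filtered. ITC at 25°C in 50 mM potassium phosphate without reducing agents. Either 600 μM–1 mM test compound was titrated into 40–50 μM CYP101D1, or 2 mM redox partner into 50 μM CYP101D1 (±1 mM camphor). 18 × 2 μL injections, 150 s apart, 750 rpm. Corrected for dilution enthalpy. 3–5 runs.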

[2] = molecular target: CYP101D1 (UniProt Q2GB12); assay: ITC
[3] = molecular target: CYP101D1 (UniProt Q2GB12); assay: ITC; remark: listed apart in the source
[4] = molecular target: CYP101D1 (UniProt Q2GB12); assay: ITC; remark: listed apart in the source
[5] = molecular target: CYP101D1 (UniProt Q2GB12); assay: ITC; remark: listed apart in the source

Row | Compound | Kd [1] [µM] | Kd [2] [µM] | dH [2] [kcal/mol] | Kd [3] [µM] | Kd [4] [µM] | dH [4] [kcal/mol] | Kd [5] [µM]
1 | CC1(C)[C@@H]2CC[C@@]1(C)C(=O)C2 [D-camphor] | 14.9 |  |  |  |  |  | 
2 | Arx (natural protein) |  | 94.8 | -18.2 | 97.7 | 41.1 | -12.1 | 43.3
